Compounds with a hit are over-represented: about 2.6% of the library has one in this group of screens.
BB579 growth dn – growth inhibitors of yeast BB579 in restrictive medium, primary screen, yeast lifespan-shortening project, S. cerevisiae. OD615, 48 h. inhibition, % at 10 µM. hit rate 0.51% among 140,000;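 active = inhibition above a set limit, 3 SD over the mean compound inhibition, cut at about 44% in these data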
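Test system: S. cerevisiae DeaD strain BB579 yeast; Medium: restrictive CSMM-D medium; Compound: one dose, 10 µM compound with 0.25% DMSO; Incubation: 4 h cell preincubation, 48 h compound exposure, 30 °C humidified; Signal: OD at 615 nm; Benchmarks: amphotericin B at 10 µg/mL as positive control.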
Yeast life ext – compounds extending yeast replicative lifespan, primary screen, S. cerevisiae, OD615 | inhibition of the nicotinamide effect, % at 10 µM | S. cerevisiae growth with nicotinamide; deaD strain in restrictive glucose medium | hit rate 0.68% among 130,000;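 active = inhibition above a set limit, placed 3 SD over the median of all compounds, cut at about 26% in these data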
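Measured by: optical density (absorbance) at 615 nm; System: modified budding yeast, DeaD strain; Medium: restrictive CSMM-D dextrose medium; Timing: 4 h preincubation then 48 h treatment at 30 °C.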
RAM inhibit – inhibitors of the yeast RAM network, primary screen, dse1pr::URA3 reporter, 5-FOA selection; AID 868, 2007; hit rate 1.8% among 190,000; inhibition, % at 50 µM; S. cerevisiae dse1pr::URA3 reporter, 5-FOA growth OD615, 2 d; analog-sensitive cbk1-as2 kinase mutant strain;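 active = inhibition above a set limit, 3 SD over mean compound inhibition, cut at about 8.4% in these data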;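 note: inhibition rescues growth on 5-FOA so higher OD means more RAM inhibition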
Numbers stand for hits.

For O=C(CSC1=NCCS1)c1ccc(Cl)cc1 the results were RAM inhibit inactive.
`Cc1ccc(CCNC(=O)CCc2nc3ccccc3[nH]2)cc1` gave BB579 growth dn inactive, Yeast life ext inactive and RAM inhibit inactive.
O=C(COc1ccc([N+](=O)[O-])cc1)N(Cc1ccccc1)Cc1ccccc1 was read as BB579 growth dn inactive, Yeast life ext inactive and RAM inhibit 11.0.
Screening O=C(CN(c1cccc([N+](=O)[O-])c1)S(=O)(=O)c1ccccc1)N(Cc1ccccc1)Cc1ccccc1 returned BB579 growth dn inactive, Yeast life ext inactive and RAM inhibit 8.6.
`COC(=O)C(C(=O)Nc1nc2ccccc2s1)C1CCCC1` (stereo unspecified) gave RAM inhibit inactive.
O=c1oc2ccccc2c(Cl)c1CN1CCCCC1 was read as RAM inhibit inactive.
`O=C(ONC1=NCCCCC1)c1c(F)cccc1F` gave BB579 growth dn inactive, Yeast life ext inactive and RAM inhibit inactive.
`CCCC[n+]1c(-c2ccc(Cl)cc2Cl)csc1Nc1ccccc1` gave BB579 growth dn inactive, Yeast life ext 32 and RAM inhibit inactive.
For CCOC(=O)c1sc(NC(=O)CSc2nc3ccccc3o2)c(C(=O)OCC)c1C the results were BB579 growth dn inactive, Yeast life ext inactive and RAM inhibit inactive.
Screening Cc1ccc(/C(O)=C2\C(=O)C(=O)N(c3cc(C)on3)C2c2cccc(Br)c2)cc1 (stereo unspecified) returned BB579 growth dn inactive, Yeast life ext 27 and RAM inhibit inactive.
Screening O=C(Nc1cccc(S(=O)(=O)Nc2ccccc2F)c1)c1ccc2ccccc2n1 returned RAM inhibit inactive.
For COc1ccc(C(C)=O)cc1COc1ccccc1[N+](=O)[O-] the results were RAM inhibit inactive.
For O=C(CC(O)(c1ccccc1)C(F)(F)C(F)F)c1cccs1 (stereo unspecified) the results were BB579 growth dn inactive, Yeast life ext inactive and RAM inhibit inactive.
For Cc1cc(N2CCOCC2)ccc1/C=C\[N+](=O)[O-] the results were BB579 growth dn inactive, Yeast life ext 34 and RAM inhibit inactive.
`COc1ccc(CCNC(N)=S)cc1OC` gave BB579 growth dn inactive, Yeast life ext inactive and RAM inhibit inactive.
COc1ccc(N2CCN(C(=O)CC34CC5CC(CC(C5)C3)C4)CC2)c([N+](=O)[O-])c1 was read as BB579 growth dn inactive, Yeast life ext inactive and RAM inhibit 10.0.
Fc1ccc(C2=NN(c3ccccc3)C(c3ccco3)C2)cc1 (stereo unspecified) was read as RAM inhibit inactive.
Screening CCCCC(C)(O)C/C=C/[C@H]1[C@H](O)CC(=O)[C@@H]1CCCCCCC(=O)OC (stereo partly specified) returned BB579 growth dn inactive, Yeast life ext 31.6 and RAM inhibit inactive.
`O=c1[nH][nH]c(C(F)(F)F)c1/C=N/N1CCOCC1` gave RAM inhibit inactive.
For C=CCSc1nc(N)c(C(=O)Nc2ccccc2OC)cc1C(=O)Nc1ccccc1 the results were BB579 growth dn inactive, Yeast life ext inactive and RAM inhibit inactive.
For O=C(c1ccccn1)N1N=C2/C(=C/c3ccccc3)CCCC2C1c1ccccc1 (stereo unspecified) the results were BB579 growth dn inactive, Yeast life ext inactive and RAM inhibit inactive.
For CCOC(=O)c1ccc2c(c1)N(CC#N)C(=O)C(C)(C)O2 the results were RAM inhibit inactive.
`CCOC(=O)c1c(NC(=O)CSc2ccccc2C(=O)O)sc(C)c1C` gave RAM inhibit inactive.
O=c1ccc2cc(S(=O)(=O)Nc3ccc(F)cc3)ccc2o1 was read as BB579 growth dn inactive, Yeast life ext inactive and RAM inhibit inactive.
Cc1ccc(-c2cc(C(=O)N3CCCC3)no2)cc1 was read as BB579 growth dn inactive, Yeast life ext inactive and RAM inhibit inactive.
For CCNC(=O)c1ccccc1SCc1ccccc1 the results were RAM inhibit inactive.
For CCOC(=O)c1sc(=S)n(-c2ccccc2Cl)c1SC the results were BB579 growth dn inactive, Yeast life ext inactive and RAM inhibit 8.8.
`N/C(Cc1ccc(Cl)cc1)=N\OC(=O)c1ccccc1` gave BB579 growth dn 96, Yeast life ext inactive and RAM inhibit inactive.
CCOc1ccc(NC(=O)c2ccc(NC(=O)CSc3nc4ccccc4c(=O)[nH]3)cc2)cc1 was read as RAM inhibit inactive.
CCOc1ccc(NC(=O)c2nnn(CC(=O)Nc3ccccc3OCC)c2N)cc1 was read as BB579 growth dn inactive, Yeast life ext inactive and RAM inhibit inactive.
O=C(C(=O)N1CCN(c2ccc(F)cc2)CC1)c1c[nH]c2ccccc12 was read as RAM inhibit 10.3.
`O=C(NCc1cccnc1)Nc1ccccc1` gave RAM inhibit inactive.
CC1CCCN(c2nc3ccccc3nc2C(C#N)C(=O)OC2CCCCC2)C1 (stereo unspecified) was read as BB579 growth dn inactive, Yeast life ext 64 and RAM inhibit inactive.
Screening COc1ccc(-n2c(=O)c3c(C)c(C)sc3n(Cc3ccc(F)cc3)c2=O)c(OC)c1 returned RAM inhibit inactive.
`Cc1cc(C)c(NC(=O)CSc2nc(COc3ccccc3)nc3ccccc23)c(C)c1` gave BB579 growth dn inactive, Yeast life ext inactive and RAM inhibit inactive.
Screening Cc1nc2ccccn2c1C(=O)NC1CCCC1 returned RAM inhibit inactive.
CCn1c(COc2ccc(OC)cc2)nnc1SCc1nc2ccccc2c(=O)[nH]1 was read as RAM inhibit inactive.
Screening N#CCCn1nc(-c2ccccc2)cc1Nc1ccccc1NC(=O)C(F)(F)F returned BB579 growth dn inactive, Yeast life ext inactive and RAM inhibit inactive.
CCCn1c(CN2CCN(c3cccc(Cl)c3)CC2)nc2c1c(=O)n(C)c(=O)n2C was read as BB579 growth dn inactive, Yeast life ext inactive and RAM inhibit inactive.
For O=C(Nc1ncc2c(n1)-c1ccccc1OC2)c1cccc([N+](=O)[O-])c1 the results were RAM inhibit 8.6.
`CN(C)n1cnc2ccsc2c1=O` gave RAM inhibit inactive.
`CC[n+]1c(/C=C2\C=C(C)CC(C)(C)C2)sc2ccccc21` gave BB579 growth dn inactive, Yeast life ext 40.0 and RAM inhibit inactive.
`C=CCN1C(=O)/C(=C/c2cccs2)S/C1=N\S(=O)(=O)c1ccc(F)cc1` gave BB579 growth dn inactive, Yeast life ext inactive and RAM inhibit 11.
For COc1ccccc1NC(=O)C1=C(C)NC2=C(C(=O)CC(c3ccc(OC)c(OC)c3)C2)C1c1coc2ccccc2c1=O (stereo unspecified) the results were BB579 growth dn inactive, Yeast life ext inactive and RAM inhibit 9.8.
Screening COc1ccccc1N1CCN(C(=O)Cc2c(C(=O)O)[nH]c3ccc(Cl)cc23)CC1 returned RAM inhibit inactive.
NC(N)=Nc1nc(-c2ccccc2)c2cc(F)ccc2n1 was read as RAM inhibit inactive.
